Experimental data as given in publication PMC10546487 (Journal of medicinal chemistry, 2022).

How the values were obtained:
[1] = test system: mice; experiment: Warm-water tail immersion assay; assay type: in vivo, mouse
Outline: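 Male Swiss-Webster mice (23–35 g, 7–8 weeks), n = 5 per group. Single test-compound dose of 10 mg/kg given subcutaneously at time 0. Tail-flick latency measured in water at 56 ± 0.1 °C. Saline served as negative control and morphine as positive control. Response expressed as % maximum possible effect, reported as mean ± SD.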

[2] = molecular target: KOR (Mus musculus, UniProt P33534); experiment: Radioligand competition binding assay, KOR
[3] = molecular target: DOR (Mus musculus, UniProt P32300); experiment: Radioligand competition binding assay, DOR
[4] = molecular target: T1, MOR (Mus musculus, UniProt P42866); experiment: Radioligand competition binding assay, MOR
[5] = Solubility observed during testing; assay type: physicochemical; details: during binding/functional testing
[6] = molecular target: T1, MOR; experiment: MOR [35S]-GTPγS functional assay; assay type: biochemical
[7] = molecular target: T1, MOR; details: low MOR-expressing CHO cells and mouse thalamus; cited from earlier work
[8] = test system: morphine-pelleted mice; experiment: Opioid withdrawal study in chronic morphine-pelleted mice; assay type: in vivo, mouse; details: 1 mg/kg s.c.

## O=C(N[C@@H]1CC[C@@]2(O)[C@H]3Cc4ccc(O)c5c4[C@@]2(CCN3CC2CC2)[C@H]1O5)c1cccc2c(Cl)c[nH]c12 [Compound 7, 17-Cyclopropylmethyl-3,14β-dihydroxy-4,5α-epoxy-6β-(3-chloro-indole-7-carboxamido)morphinan]
[1]; 10 mg/kg s.c., 56 °C
  Antinociception effect (% MPE): noticeable antinociception
[2]
  Ki: 0.33 ± 0.05 nM
[3]
  Ki: 4.43 ± 1.06 nM

## CC(=O)c1c[nH]c2c(C(=O)N[C@@H]3CC[C@@]4(O)[C@H]5Cc6ccc(O)c7c6[C@@]4(CCN5CC4CC4)[C@H]3O7)cccc12 [Compound 11, 17-Cyclopropylmethyl-3,14β-dihydroxy-4,5α-epoxy-6β-(3-acetyl-indole-7-carboxamido)morphinan]
[4]; ratio of Ki values DOR/MOR
  Selectivity δ/μ: < 1.6
[4]; ratio of Ki values KOR/MOR
  Selectivity κ/μ: <0.3
[5]
  Solubility observed in the in vitro assay: poor solubility
[3]
  Ki: 81.1 ± 9.98 nM

## O=C(N[C@@H]1CC[C@@]2(O)[C@H]3Cc4ccc(O)c5c4[C@@]2(CCN3CC2CC2)[C@H]1O5)c1cccc2c(C3CCCC3)c[nH]c12 [Compound 15, 17-Cyclopropylmethyl-3,14β-dihydroxy-4,5α-epoxy-6β-(3-cyclo-pentyl-indole-7-carboxamido)morphinan]
[6]
  EC50: 2.28 ± 0.59 nM
[3]
  Ki: 9.88 ± 1.13 nM

## O=C(N[C@H]1CC[C@@]2(O)[C@H]3Cc4ccc(O)c5c4[C@@]2(CCN3CC2CC2)[C@H]1O5)c1cccc2cc(Br)[nH]c12 [Compound 18, 17-Cyclopropylmethyl-3,14β-dihydroxy-4,5α-epoxy-6α-(2-bromo-indole-7-carboxamido)morphinan]
[6]
  EC50: 2.36 ± 0.7 nM
[1]; 10 mg/kg s.c. in the presence of morphine (10 mg/kg)
  Blockage of the morphine-mediated antinociception: different degrees of inhibition of morphine’s antinociceptive effect
[3]
  Ki: 6.73 ± 1 nM

## CC(=O)c1c[nH]c2c(C(=O)N[C@H]3CC[C@@]4(O)[C@H]5Cc6ccc(O)c7c6[C@@]4(CCN5CC4CC4)[C@H]3O7)cccc12 [Compound 28, 17-Cyclopropylmethyl-3,14β-dihydroxy-4,5α-epoxy-6α-(3-acetyl-indole-7-carboxamido)morphinan]
[2]
  Ki: 6.39 ± 1.07 nM
[3]
  Ki: 10.9 ± 1.58 nM

## O=C(N[C@@H]1CC[C@@]2(O)[C@H]3Cc4ccc(O)c5c4[C@@]2(CCN3CC2CC2)[C@H]1O5)c1ccncc1 [NAP, 17-Cyclopropylmethyl-3,14β-dihydroxy-4,5α-epoxy-6β-[(4′-pyridyl)carboxamido]morphinan]
[7]
  Shift of DAMGO concentration effect curve: parallel rightward shift in the concentration effect curve of MOR full agonist DAMGO

## O=C(N[C@H]1CC[C@@]2(O)[C@H]3Cc4ccc(O)c5c4[C@@]2(CCN3CC2CC2)[C@H]1O5)c1cc2ccccc2cn1 [NAQ, 17-cyclopropylmethyl-3,14β-dihydroxy-4,5α-epoxy-6α-(isoquinoline-3-carboxamido)-morphinan]
[7]
  Shift of DAMGO concentration effect curve: parallel rightward shift in the concentration effect curve of MOR full agonist DAMGO

## C=CCN1CC[C@]23c4c5ccc(O)c4O[C@H]2C(=O)CC[C@@]3(O)[C@H]1C5 [NLX, naloxone, reference compound]
[8]
  Withdrawal symptoms: induced significant withdrawal symptoms
